# According to article PMC5077689 (FEBS letters, 2016):
# Tests used:
# full length sGC = target: T1, full length sGC (Bos taurus, UniProt P16068+P19687); experiment: Size exclusion chromatography for sGC aggregation; conditions: 200μM compound, data not shown
# T1 sequence (P19687 1-691): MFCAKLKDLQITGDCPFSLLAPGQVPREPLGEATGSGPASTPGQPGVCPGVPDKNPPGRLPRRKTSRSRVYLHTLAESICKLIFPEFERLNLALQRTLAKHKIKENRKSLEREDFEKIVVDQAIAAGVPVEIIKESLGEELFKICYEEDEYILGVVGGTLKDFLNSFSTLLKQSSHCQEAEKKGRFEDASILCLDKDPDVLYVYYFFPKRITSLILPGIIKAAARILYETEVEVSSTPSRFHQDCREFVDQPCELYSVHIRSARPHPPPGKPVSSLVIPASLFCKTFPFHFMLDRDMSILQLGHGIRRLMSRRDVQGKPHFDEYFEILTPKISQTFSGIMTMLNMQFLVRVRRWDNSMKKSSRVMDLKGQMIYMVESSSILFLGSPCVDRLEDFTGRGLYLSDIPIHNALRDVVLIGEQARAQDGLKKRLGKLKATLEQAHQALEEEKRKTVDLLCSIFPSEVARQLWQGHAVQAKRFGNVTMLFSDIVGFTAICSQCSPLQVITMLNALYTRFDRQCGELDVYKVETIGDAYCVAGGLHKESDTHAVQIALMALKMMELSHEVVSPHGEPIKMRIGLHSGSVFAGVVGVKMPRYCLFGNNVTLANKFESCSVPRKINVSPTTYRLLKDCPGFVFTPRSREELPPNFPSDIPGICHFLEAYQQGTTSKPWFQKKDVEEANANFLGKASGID
# T1 sequence (P16068 1-619): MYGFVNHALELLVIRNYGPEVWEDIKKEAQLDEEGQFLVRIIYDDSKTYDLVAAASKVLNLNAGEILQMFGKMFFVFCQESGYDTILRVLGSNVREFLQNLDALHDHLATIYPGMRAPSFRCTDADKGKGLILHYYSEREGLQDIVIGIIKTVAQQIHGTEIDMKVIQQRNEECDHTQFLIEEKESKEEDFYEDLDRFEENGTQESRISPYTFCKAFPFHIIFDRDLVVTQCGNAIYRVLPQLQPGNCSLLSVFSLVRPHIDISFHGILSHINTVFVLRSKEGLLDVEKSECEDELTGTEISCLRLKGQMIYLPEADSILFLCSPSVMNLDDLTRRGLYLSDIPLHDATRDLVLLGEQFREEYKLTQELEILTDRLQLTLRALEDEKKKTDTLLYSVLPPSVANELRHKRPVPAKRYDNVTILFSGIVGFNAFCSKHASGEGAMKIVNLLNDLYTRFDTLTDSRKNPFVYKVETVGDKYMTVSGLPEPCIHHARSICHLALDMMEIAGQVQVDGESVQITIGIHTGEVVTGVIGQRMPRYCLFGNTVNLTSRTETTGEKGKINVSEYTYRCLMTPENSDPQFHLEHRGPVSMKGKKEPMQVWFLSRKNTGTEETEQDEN
# bovine lung sGC [1] = target: T2, bovine lung sGC (Bos taurus, UniProt P16068+P19687); experiment: NO; type: biochemical
# T2 sequence (P19687 1-691): T1 sequence (P19687 1-691)
# T2 sequence (P16068 1-619): T1 sequence (P16068 1-619)
# Method in brief: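 Screening and kinetics used bovine lung sGC diluted 17-fold in 50mM Tris pH 7.5, 5mM MgCl2, 2mM BME, 20% sucrose, 0.5mg/ml BSA. 1nM enzyme was preincubated with inhibitor 10 min at 37°C in 50mM Tris pH 7.5, 2mM BME, 5mM MgCl2. DMSO-matched controls (1–2.5%). GTP plus 100μM SNAP started a 10 min, 37°C reaction, stopped by 10 min boiling. cGMP measured by ELISA; 3 independent experiments.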
# sGC catalytic domain = target: T3, sGC catalytic domain (Homo sapiens, UniProt Q02108+Q02153); experiment: Purified sGC catalytic domain activity assay; type: biochemical; conditions: 1μM catalytic domain, 3 GTP concentrations, inhibitor 0–600μM
# T3 sequence (Q02108 481-608 limits assumed): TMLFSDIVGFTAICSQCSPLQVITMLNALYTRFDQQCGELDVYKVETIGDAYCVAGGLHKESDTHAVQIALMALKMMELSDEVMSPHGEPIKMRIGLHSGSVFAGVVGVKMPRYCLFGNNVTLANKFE
# T3 sequence (Q02153 421-554 limits assumed): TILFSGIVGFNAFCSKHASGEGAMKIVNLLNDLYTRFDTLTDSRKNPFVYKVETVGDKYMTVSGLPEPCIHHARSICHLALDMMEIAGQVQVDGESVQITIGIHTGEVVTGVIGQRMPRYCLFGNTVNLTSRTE
# Method in brief: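 Heterodimeric α1/β1 catalytic domain was co-purified from mixed cell pellets by His-tag Ni-NTA (30–300mM imidazole elution steps). The tag was removed with TEV, and the protein gel-filtered in 50mM HEPES pH 7, 150mM NaCl and stored at −80°C. Inhibitor was preincubated with domain 10 min at 37°C with Mg2+. GTP started the reaction, stopped by boiling after 10 min. cGMP measured by ELISA; triplicate; SEM.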
# [2] = Compound aggregation by dynamic light scattering; type: physicochemical; conditions: DYNAPRO, Fig S2
# bovine lung sGC [3] = target: T2, bovine lung sGC; experiment: BAY 58-2667 activated sGC activity assay; type: biochemical; conditions: 100μM inhibitor, 600μM GTP
# Method in brief: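 Bovine lung sGC, diluted 17-fold in 50mM Tris pH 7.5, 5mM MgCl2, 2mM BME, 20% sucrose, 0.5mg/ml BSA, used at 1nM. Preincubated 10 min at 37°C with varying BAY 58-2667 and inhibitor in 5mM MgCl2. 0.5% DMSO served as control. GTP added to start. Stopped by boiling; cGMP measured by ELISA. Triplicate, 3 independent experiments; SEM.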
# bovine lung sGC [4] = target: T2, bovine lung sGC; experiment: BAY 41-2272 stimulated sGC activity assay; type: biochemical; conditions: 100μM inhibitor, range of BAY 41-2272, presence and absence of 1μM SNAP, 500μM GTP
# SHV-1 β-lactamase = SHV-1 β-lactamase (Klebsiella pneumoniae, UniProt P0AD64); experiment: Promiscuous inhibition test with SHV-1 β-lactamase; type: biochemical; conditions: Fig S1
# Chain of SHV-1 β-lactamase (P0AD64 22-286): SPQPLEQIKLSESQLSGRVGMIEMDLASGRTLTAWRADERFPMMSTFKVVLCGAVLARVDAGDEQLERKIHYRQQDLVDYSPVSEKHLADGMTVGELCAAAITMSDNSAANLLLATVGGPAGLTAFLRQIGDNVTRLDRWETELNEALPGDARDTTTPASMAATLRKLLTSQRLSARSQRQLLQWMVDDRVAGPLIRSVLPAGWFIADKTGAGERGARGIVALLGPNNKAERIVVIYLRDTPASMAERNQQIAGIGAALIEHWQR
structure (smiles),measurement,setting,value
Nc1nc(=O)[nH]nc1Nc1ccc(O)cc1 [Compound 1],sGC aggregation caused by compound (size exclusion chromatography),full length sGC,did not cause sGC aggregation
same,"inhibition of NO stimulated sGC activity, initial screen","bovine lung sGC [1]; 1nM sGC, 25μM GTP, 100μM SNAP, 10μM inhibitor",substantial inhibition
same,α-value (mixed inhibition model),"bovine lung sGC [1]; global fit of steady state inhibition data, 100μM SNAP",3.6
same,inhibition mechanism,bovine lung sGC [1]; judged from α-value of mixed model fit,mostly non-competitive
same,inhibition of the purified catalytic domain (in words),sGC catalytic domain,did not observe significant inhibition
same,aggregate formation (dynamic light scattering),[2],do not form detectably large aggregates
same,inhibition of BAY 58-2667 activated sGC,bovine lung sGC [3],96%
same,inhibition of BAY 41-2272 stimulated sGC,bovine lung sGC [4],inhibited
same,inhibition of SHV-1 β-lactamase,SHV-1 β-lactamase,did not inhibit
